Legend:
[1] = test system: FGFR2-expressing cell lines; conditions: excess Bliss score, n=14 cell lines, Supplementary Fig. S11
pAKT = test: Western blots of PI3K signaling feedback over time; assay type: cell-based; conditions: PIK3CAmut MFM223 cells
Summary of the method: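 PIK3CA-mutant MFM223 and PIK3CA-WT SUM52PE cells treated with 0.5 μmol/L test compound or 1 μmol/L reference PI3Kα inhibitor, with lysates taken at several durations. Immunoblotted for pHER3 and pAKT: nitrocellulose, 5% milk/TBST block, primary 1:1,000 overnight at 4°C, HRP secondary 1:10,000, ECL/film. n=2.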

mutated p110α = mutated p110α (Homo sapiens, UniProt P42336, H1047R); assay type: cell-based; conditions: FGFR2 N550K-overexpressing cells, not matched control cells; 24 h
Chain of mutated p110α (P42336 whole entry H1047R): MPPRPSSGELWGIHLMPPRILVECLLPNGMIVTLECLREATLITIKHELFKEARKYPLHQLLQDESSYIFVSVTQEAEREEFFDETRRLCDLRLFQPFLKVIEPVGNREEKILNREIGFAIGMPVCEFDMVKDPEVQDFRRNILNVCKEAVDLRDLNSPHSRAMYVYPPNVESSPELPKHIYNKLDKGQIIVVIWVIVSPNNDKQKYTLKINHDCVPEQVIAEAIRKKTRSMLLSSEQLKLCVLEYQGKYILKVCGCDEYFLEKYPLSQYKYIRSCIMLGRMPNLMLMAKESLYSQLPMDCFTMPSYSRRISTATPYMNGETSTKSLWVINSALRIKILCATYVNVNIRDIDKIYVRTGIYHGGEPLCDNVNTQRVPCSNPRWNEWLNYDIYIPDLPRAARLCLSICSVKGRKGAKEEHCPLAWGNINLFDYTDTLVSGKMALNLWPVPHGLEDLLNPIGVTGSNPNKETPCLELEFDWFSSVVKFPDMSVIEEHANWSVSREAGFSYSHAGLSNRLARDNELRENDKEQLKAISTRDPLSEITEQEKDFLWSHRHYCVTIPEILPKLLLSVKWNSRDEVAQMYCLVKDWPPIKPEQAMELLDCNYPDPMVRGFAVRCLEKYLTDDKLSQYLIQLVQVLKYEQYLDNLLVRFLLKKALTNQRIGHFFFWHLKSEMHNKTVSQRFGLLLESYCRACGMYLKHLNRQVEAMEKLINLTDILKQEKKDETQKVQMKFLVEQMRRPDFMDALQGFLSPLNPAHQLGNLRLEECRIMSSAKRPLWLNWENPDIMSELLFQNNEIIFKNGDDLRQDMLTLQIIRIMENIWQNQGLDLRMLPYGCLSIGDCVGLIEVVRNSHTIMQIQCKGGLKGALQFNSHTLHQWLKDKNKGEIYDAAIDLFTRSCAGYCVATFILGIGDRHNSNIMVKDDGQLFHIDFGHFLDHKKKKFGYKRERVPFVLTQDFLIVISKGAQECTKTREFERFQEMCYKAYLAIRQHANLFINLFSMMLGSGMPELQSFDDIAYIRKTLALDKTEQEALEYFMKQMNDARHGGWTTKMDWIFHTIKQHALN
Chain of mutated p110α (O00459 whole entry partner): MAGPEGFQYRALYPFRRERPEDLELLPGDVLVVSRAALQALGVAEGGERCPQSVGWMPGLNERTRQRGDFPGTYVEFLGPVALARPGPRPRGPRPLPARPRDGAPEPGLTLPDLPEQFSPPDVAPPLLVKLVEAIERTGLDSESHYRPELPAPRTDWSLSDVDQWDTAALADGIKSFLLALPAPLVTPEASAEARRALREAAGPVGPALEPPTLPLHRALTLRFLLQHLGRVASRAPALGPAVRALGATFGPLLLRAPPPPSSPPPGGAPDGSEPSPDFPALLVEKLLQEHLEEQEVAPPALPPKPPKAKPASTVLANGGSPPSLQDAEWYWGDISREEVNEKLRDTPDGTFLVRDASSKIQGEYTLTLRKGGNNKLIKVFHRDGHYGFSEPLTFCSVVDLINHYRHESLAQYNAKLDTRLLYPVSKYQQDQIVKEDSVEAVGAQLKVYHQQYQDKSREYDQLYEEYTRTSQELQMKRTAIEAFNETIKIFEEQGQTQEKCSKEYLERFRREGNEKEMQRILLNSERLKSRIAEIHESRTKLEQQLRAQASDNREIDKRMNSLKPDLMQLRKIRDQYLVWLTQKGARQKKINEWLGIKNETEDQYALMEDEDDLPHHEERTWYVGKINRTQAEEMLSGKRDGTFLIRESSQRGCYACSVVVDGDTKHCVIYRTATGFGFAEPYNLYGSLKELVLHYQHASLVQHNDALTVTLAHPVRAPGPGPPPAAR

PIK3CAmut solid tumors = test: Phase 1 study: antitumor activity per RECIST v1.1; assay type: in vivo, human
MFM223 cell line = test: Live-cell imaging by IncuCyte, long-term proliferation; assay type: cell-based; conditions: single agent
Summary of the method: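 Plated at 2,000 cells/well; inhibitors added next day at set concentrations. Medium with or without inhibitors renewed every 7 days. Phase-contrast imaging every 4 h in IncuCyte Zoom; confluence tracked in six replicate wells for the whole experiment.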

HER3–p85β interaction = test: Co-IP of p85β / HER3; assay type: cell-based
Summary of the method: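 Cells exposed to test compound or FGFR2 inhibitor at several concentrations for 1 h. Lysis in Tris pH 7.5/NaCl/EDTA/1% NP40/10% glycerol with protease and phosphatase inhibitors. 1 mg lysate incubated overnight with anti-p85β (1:100, 1 mL), then protein A agarose 2 h. Immunoblot on nitrocellulose with 1:1,000 primary overnight at 4°C, HRP secondary 1:10,000 1 h RT, ECL/film. n=2.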

[2] = test system: MFM223 X2.2 tumor xenograft; test: MFM223 X2.2 xenograft efficacy study; assay type: in vivo, NCR nude mice; conditions: single agent, 25 mg/kg daily for 22 days
[3] = Phase 1 study: plasma pharmacokinetics, noncompartmental analysis; assay type: in vivo, human
Summary of the method: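 Oral single dose on C1D1, then 7-day washout with serial plasma PK sampling, then once-daily dosing from C1D8. PK population: patients with ≥1 dose and ≥1 evaluable post-dose sample. Parameters from plasma concentration–time profiles after single and multiple doses by noncompartmental analysis, summarized by dose level.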

p110α [4] = test: Ubiquitin pulldown; assay type: cell-based; conditions: 6 hours
p110α [5] = molecular target: p110α (Homo sapiens, UniProt P42336); test: Ubiquitin pulldown; assay type: cell-based; conditions: PIK3CA WT cell line SUM52PE; 6 hours
Chain of p110α (Homo sapiens, UniProt P42336) (P42336 whole entry): as the sequence (P42336 whole entry H1047R) above, with R1047H counted along it

PIK3CA MAF in ctDNA = test: ctDNA PIK3CA mutation allele frequency dynamics; assay type: in vivo, human; conditions: pretreatment vs on-treatment, majority of paired specimens
[6] = Phase 1 dose-escalation study NCT03006172 arm A: safety, DLT, MTD; assay type: in vivo, human
[7] = test system: FDG uptake of target lesions; test: FDG-PET imaging pharmacodynamic response; assay type: in vivo, human
Summary of the method: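 FDG-PET at baseline and after 2 weeks of oral once-daily dosing (C1D22–28; C1D15–22 for backfill). On-treatment scans 1–4 h post-dose; blood glucose <180 mg/dL required. Central read by one radiologist; up to five target lesions (tumor:background ≥2:1, longest diameter ≥15 mm). PMR: >25% decrease in mean % change of lean-body-mass-corrected SUVmax, no new FDG-avid lesions.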

pAKT, pS6, Ki67 = test: IHC analysis of paired tumor tissue samples; assay type: in vivo, human; conditions: baseline vs C1D15 biopsies, nine patients
Summary of the method: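 Paired FFPE tumor biopsies from baseline and C1D15 during oral once-daily dosing. IHC for Ki67 (rabbit mAb clone 30-9; nuclear staining), pAKT and pS6. Cytoplasmic pAKT/pS6 scored by H-score: intensity 0, 1+, 2+, 3+. H-score = Σ(% cells at each intensity × intensity).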

[8] = test system: SUM52PE, MFE296, AN3CA and MFE280 cell lines; test: Dose-response proliferation assays; assay type: cell-based; conditions: MFE296, AN3CA (FGFR2-high) and MFE280 (FGFR2-low)
[9] = test system: phosphorylation of FGFR, FRS2α, PLCɣ, AKT, and ERK; test: Western blots of FGFR signaling; assay type: cell-based; conditions: SUM52PE, MFE296, and AN3CA cells; 24 h
Summary of the method: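 Lysates resolved and transferred to nitrocellulose; blocked 1 h in 5% milk/TBST (20 mM Tris-HCl pH 7.5, 135 mM NaCl, 0.1% Tween 20) at RT. Primary antibodies 1:1,000 overnight at 4°C; HRP anti-mouse or anti-rabbit 1:10,000 1 h RT. Detection by ECL and film.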

RAS-GTP = RAS-GTP pulldown and RAS co-IP; assay type: cell-based; conditions: MFM223 or MFE280 cells
Summary of the method: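 Cells treated with FGFR2 inhibitor or lapatinib for varying durations. Lysis on ice in 25 mM Tris pH 7.5, 150 mM NaCl, 1 mM EDTA, 1% NP40, 5 mM MgCl2, 10% glycerol plus inhibitors. Lysates incubated with capture bead conjugate or mouse IgG magnetic beads (control) at 4°C for 5 h. Beads washed 3× in cold buffer, eluted in sample buffer, immunoblotted.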

[10] = test system: phosphorylation of FGFR2, HER3 and AKT; test: Immunoblotting after 1 hour treatment; assay type: cell-based; conditions: solely in MFE280 cells, 2-μmol/L
Summary of the method: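 Cells treated 1 h with 0.03 μmol/L FGFR2 inhibitor or 2 μmol/L lapatinib, then immunoblotted. Transfer to nitrocellulose; block 1 h in 5% milk/TBST RT. Primary antibody 1:1,000 overnight at 4°C; HRP secondary 1:10,000 1 h RT; ECL with film. n=2.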

C[C@@H](Oc1ccc2[nH]nc(/C=C/c3cnn(CCO)c3)c2c1)c1c(Cl)cncc1Cl [LY2874455]
combination effect with inavolisib [1]: synergized

Cc1nc(NC(=O)N2CCC[C@H]2C(N)=O)sc1-c1ccnc(C(C)(C)C(F)(F)F)c1 [alpelisib, reference compound]
time to pAKT rebound (pAKT; 1-μmol/L alpelisib): 30 minutes

C[C@H](Nc1ccc2c(c1)OCCn1cc(N3C(=O)OC[C@H]3C(F)F)nc1-2)C(N)=O [inavolisib]
mutated p110α protein level (mutated p110α): degradation
median progression-free survival (PFS) (PIK3CAmut solid tumors; 95% CI, 3.5–7.3): 3.7 months
landmark PFS rate at 6 months (PIK3CAmut solid tumors; 95% CI, 15–59): 37%
clinical benefit rate (PIK3CAmut solid tumors; N = 20 (n = 9)): 45%
best overall response rate (PR) (PIK3CAmut solid tumors; patients with measurable disease (n = 19), RECIST v1.1): 26%
duration of response (PIK3CAmut solid tumors; responders with a confirmed response, 95% CI, 3.0–not evaluable): 3.7 months
day of rebound in proliferation (resistance) after treatment initiation (MFM223 cell line): 11 days
binding of p85β to HER3 (HER3–p85β interaction; SUM52PE, MFM223, and MFE280 cells, 1 hour): did not affect
tumor growth [2]: did not result in tumor growth inhibition
accumulation ([3]; continuous once-daily dosing): twofold
half-life ([3]; human, plasma, oral): 16 h
plasma exposure versus dose ([3]; single and multiple doses, 6-12 mg): dose-proportional
ubiquitination of p110α (p110α [4]; PIK3CAmut cell lines MFM223 and MFE280): induced ubiquitination
ubiquitination of p110α (p110α [5]): no ubiquitination
PIK3CA MAF over time (PIK3CA MAF in ctDNA): decreased
DLT-evaluable patients who experienced DLTs ([6]; 12-mg dose group, grade 4 hyperglycemia and grade 3 fatigue that lasted 5 days): two of four
Alopecia, related AE ([6]; All grades, N = 20): 3 (15) n (%)
Asthenia, related AE ([6]; All grades, N = 20): 2 (10) n (%)
Constipation, related AE ([6]; All grades, N = 20): 2 (10) n (%)
Decreased appetite, related AE ([6]; All grades, N = 20): 4 (20) n (%)
Diarrhea, related AE ([6]; All grades, N = 20): 9 (45) n (%)
Dysgeusia, related AE ([6]; All grades, N = 20): 2 (10) n (%)
Fatigue, related AE ([6]; All grades, N = 20): 3 (15) n (%)
Flatulence, related AE ([6]; All grades, N = 20): 2 (10) n (%)
Headache, related AE ([6]; All grades, N = 20): 2 (10) n (%)
Hyperglycemia, related AE ([6]; All grades, N = 20): 14 (70) n (%)
Hyponatremia, related AE ([6]; All grades, N = 20): 2 (10) n (%)
Lymphopenia, related AE ([6]; All grades, N = 20): 2 (10) n (%)
Nausea, related AE ([6]; All grades, N = 20): 3 (15) n (%)
Stomatitis (grouped term), related AE ([6]; All grades, N = 20): 4 (20) n (%)
Taste disorder, related AE ([6]; All grades, N = 20): 2 (10) n (%)
Thrombocytopenia, related AE ([6]; All grades, N = 20): 2 (10) n (%)
Total number of patients with at least one AE, related AE ([6]; All grades, N = 20): 19 (95) n (%)
Vision blurred, related AE ([6]; All grades, N = 20): 2 (10) n (%)
Vomiting, related AE ([6]; All grades, N = 20): 4 (20) n (%)
Weight decreased, related AE ([6]; All grades, N = 20): 3 (15) n (%)
patients with at least one related AE leading to dose modification ([6]; Eleven patients, N = 20): 55%
Alopecia, related AE ([6]; Grades 3–5, N = 20): 0 n (%)
Asthenia, related AE ([6]; Grades 3–5, N = 20): 1 (5) n (%)
Constipation, related AE ([6]; Grades 3–5, N = 20): 0 n (%)
Decreased appetite, related AE ([6]; Grades 3–5, N = 20): 0 n (%)
Diarrhea, related AE ([6]; Grades 3–5, N = 20): 0 n (%)
Dysgeusia, related AE ([6]; Grades 3–5, N = 20): 0 n (%)
Fatigue, related AE ([6]; Grades 3–5, N = 20): 1 (5) n (%)
Flatulence, related AE ([6]; Grades 3–5, N = 20): 0 n (%)
Headache, related AE ([6]; Grades 3–5, N = 20): 0 n (%)
Hyperglycemia, related AE ([6]; Grades 3–5, N = 20): 4 (20) n (%)
Hyponatremia, related AE ([6]; Grades 3–5, N = 20): 0 n (%)
Lymphopenia, related AE ([6]; Grades 3–5, N = 20): 1 (5) n (%)
Nausea, related AE ([6]; Grades 3–5, N = 20): 1 (5) n (%)
Stomatitis (grouped term), related AE ([6]; Grades 3–5, N = 20): 0 n (%)
Taste disorder, related AE ([6]; Grades 3–5, N = 20): 0 n (%)
Thrombocytopenia, related AE ([6]; Grades 3–5, N = 20): 0 n (%)
Total number of patients with at least one AE, related AE ([6]; Grades 3–5, N = 20): 8 (40) n (%)
Vision blurred, related AE ([6]; Grades 3–5, N = 20): 0 n (%)
Vomiting, related AE ([6]; Grades 3–5, N = 20): 0 n (%)
Weight decreased, related AE ([6]; Grades 3–5, N = 20): 1 (5) n (%)
grade 5 AE ([6]; N = 20): No grade 5 AE
grade of treatment-related diarrhea events ([6]; N = 20): 1 to 2
treatment-related grade ≥3 gastrointestinal toxicities ([6]; N = 20): No treatment-related grade ≥3 gastrointestinal toxicities
serious AE related to inavolisib ([6]; grade 4 hyperglycemia, 12-mg cohort): One patient
colitis ([6]; monotherapy, including nine patients on treatment for ≥5 months): not observed
maximum tolerated dose (MTD) ([6]; once daily oral, patients with PIK3CAmut solid tumors): 9 mg
treatment-related rash ([6]; one patient, grade 1, N = 20): 5%
mean reduction in uptake ([7]; 6 mg): 25%
patients achieving a PMR ([7]; 6 mg, 4/7): 57%
mean reduction in uptake ([7]; >6 mg): 43%
patients achieving a PMR ([7]; >6 mg, 12/13): 92%
time to pAKT reactivation (pAKT; 0.5-μmol/L inavolisib): 24 hours
PI3K pathway activity (H-scores pAKT, pS6) and Ki67 proliferation (pAKT, pS6, Ki67): consistent decrease

CCN1CCN(c2ccc(Nc3cc(N(C)C(=O)Nc4c(Cl)c(OC)cc(OC)c4Cl)ncn3)cc2)CC1 [infigratinib]
combination effect with inavolisib [1]: synergized
sensitivity of cell lines [8]: sensitive
reduction of phosphorylation of FGFR and downstream effectors [9]: equal potency

CS(=O)(=O)CCNCc1ccc(-c2ccc3ncnc(Nc4ccc(OCc5cccc(F)c5)c(Cl)c4)c3c2)o1 [lapatinib, reference compound]
HER3–p85β interaction (HER3–p85β interaction; MFE280 FGFR2-low cells, 1 h): suppressed
RAS-GTP levels and RAS–p110α interaction (RAS-GTP): affected neither
effect on inavolisib-induced p110α ubiquitination (p110α [4]; MFE280 cells, combined with inavolisib): prevented
phosphorylation of HER3 and AKT [10]: decreased phosphorylation
